pIC50: −log10 of the molar value. Values after ≈ are worked out from the molar mass of the structure shown.
Tests used:
Staphylococcus aureus [1] = assay: Antibacterial activity against vancomycin-intermediate Staphylococcus aureus VISA3 after 18 hrs; format: functional; settings: VISA3, 18 h
Outline: (§1)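 Twofold serial dilutions in Tryptic Soy Broth, 0.1 to 80 µg/mL; stocks in DMSO/TSB 1:10 v/v. Inoculum adjusted to 0.5 McFarland, then diluted in sterile saline and TSB. Incubated 35 °C for 18 h. MIC taken as the lowest concentration with no visible growth. Triplicate.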

Staphylococcus aureus [2] = assay: Antibacterial activity against multidrug-resistant Staphylococcus aureus 3SP/R33 after 18 hrs; format: functional; settings: 3SP/R33, 18 h
Outline: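 Twofold serial dilutions in Tryptic Soy Broth, 0.1 to 80 µg/mL. Stocks prepared in DMSO/TSB 1:10 v/v. Inoculum was adjusted to 0.5 McFarland, then diluted in sterile saline and TSB. Plates were incubated at 35 °C for 18 h. MIC taken as the lowest concentration with no visible growth. Readings at 24 and 48 h served as sterility control. Run in triplicate.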

Staphylococcus aureus [3] = assay: Antibacterial activity against Staphylococcus aureus ATCC 25923 after 18 hrs; format: functional; settings: ATCC 25923, 18 h; outline: as §1
Trypanosoma cruzi = assay: Antitrypanosomal activity against epimastigote form of Trypanosoma cruzi Y after 5 days by spectrophotometer analysis; format: functional, organism-based; settings: 120 h
Outline: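 Stationary-phase epimastigotes from a 10-day, 28 °C culture were set at 2.0 × 10^6 parasites/mL in LIT medium. Compounds in DMSO were diluted into LIT at 1.25–40.0 µM and incubated 5 days at 28 °C. A580 on days 0 and 5 gave % growth inhibition against untreated cultures. IC50 came from dose–response curves (≥4 concentrations). Triplicate; benznidazole reference.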

Candida albicans = assay: Antifungal activity against Candida albicans ATCC 537Y after 48 hrs by serial dilution method; format: functional
Outline: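 Broth microdilution following CLSI M27-A2, adapted for higher sensitivity. Stocks made in RPMI 1640 with 20% DMSO. Serial dilutions inoculated with C. albicans in RPMI 1640 at 10^3–10^5 CFU/mL final, incubated 35 °C for 48 h. MIC is the lowest concentration giving prominent growth reduction. Wells above 5% v/v DMSO were discarded. Triplicate; fluconazole reference.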

Compound	MIC (Staphylococcus aureus [1]) [µg/mL]	MIC (Staphylococcus aureus [2]) [µg/mL]	MIC (Staphylococcus aureus [3]) [µg/mL]	pIC50 (Trypanosoma cruzi)	MIC (Candida albicans) [µg/mL]
COc1ccc(C2=NN(C(C)=O)C(c3ccc([N+](=O)[O-])s3)O2)cc1 (stereo not given)	0.63 (≈ 1.81 µM)	1.25 (≈ 3.6 µM)	2.23 (≈ 6.42 µM)	4.97	–
CC(=O)N1N=C(c2ccc(Br)cc2)OC1c1ccc([N+](=O)[O-])s1 (stereo not given)	2.5 (≈ 6.31 µM)	1.25 (≈ 3.15 µM)	2.66 (≈ 6.71 µM)	4.99	–
CC1(C)S[C@@H]2[C@H](NC(=O)[C@H](N)c3ccccc3)C(=O)N2[C@H]1C(=O)O [AMPICILLIN]	–	–	0.1 (≈ 0.286 µM)	–	–
CC(=O)N1N=C(c2ccccc2)OC1c1ccc([N+](=O)[O-])s1 (stereo not given)	0.63 (≈ 1.99 µM)	1.25 (≈ 3.94 µM)	2.46 (≈ 7.75 µM)	4.99	–
CCOc1ccc(C2=NN(C(C)=O)C(c3ccc([N+](=O)[O-])s3)O2)cc1 (stereo not given)	2.5 (≈ 6.92 µM)	1.25 (≈ 3.46 µM)	2.36 (≈ 6.53 µM)	4.57	5.83 (≈ 16.1 µM)
CCCCOc1ccc(C2=NN(C(C)=O)C(c3ccc([N+](=O)[O-])s3)O2)cc1 (stereo not given)	5 (≈ 12.8 µM)	1.25 (≈ 3.21 µM)	1.25 (≈ 3.21 µM)	4.94	6.78 (≈ 17.4 µM)
CCc1ccc(C2=NN(C(C)=O)C(c3ccc([N+](=O)[O-])s3)O2)cc1 (stereo not given)	2.5 (≈ 7.24 µM)	1.25 (≈ 3.62 µM)	2.69 (≈ 7.79 µM)	4.97	–
COC(=O)c1ccc(C2=NN(C(C)=O)C(c3ccc([N+](=O)[O-])s3)O2)cc1 (stereo not given)	0.63 (≈ 1.68 µM)	1.25 (≈ 3.33 µM)	2.95 (≈ 7.86 µM)	5.10	–
CC(=O)N1N=C(c2ccc(Cl)cc2)OC1c1ccc([N+](=O)[O-])s1 (stereo not given)	2.5 (≈ 7.11 µM)	1.25 (≈ 3.55 µM)	1.97 (≈ 5.6 µM)	4.96	4.25 (≈ 12.1 µM)
CC(=O)N1N=C(c2ccc([N+](=O)[O-])cc2)OC1c1ccc([N+](=O)[O-])s1 (stereo not given)	1.25 (≈ 3.45 µM)	2.5 (≈ 6.9 µM)	2.39 (≈ 6.6 µM)	5.01	–
CC(=O)N1N=C(c2ccc(C(F)(F)F)cc2)OC1c1ccc([N+](=O)[O-])s1 (stereo not given)	2.5 (≈ 6.49 µM)	1.25 (≈ 3.24 µM)	2.62 (≈ 6.8 µM)	4.85	7.2 (≈ 18.7 µM)
CCCOc1ccc(C2=NN(C(C)=O)C(c3ccc([N+](=O)[O-])s3)O2)cc1 (stereo not given)	2.5 (≈ 6.66 µM)	2.5 (≈ 6.66 µM)	3.28 (≈ 8.74 µM)	4.91	–
O=C(N/N=C/c1ccc([N+](=O)[O-])o1)c1ccc(O)cc1 [NIFUROXAZIDE]	5 (≈ 18.2 µM)	–	5.9 (≈ 21.4 µM)	3.92	–
CCCc1ccc(C2=NN(C(C)=O)C(c3ccc([N+](=O)[O-])s3)O2)cc1 (stereo not given)	1.25 (≈ 3.48 µM)	1.25 (≈ 3.48 µM)	3.28 (≈ 9.13 µM)	5.00	–
CC(=O)N1N=C(c2ccc(C#N)cc2)OC1c1ccc([N+](=O)[O-])s1 (stereo not given)	0.63 (≈ 1.84 µM)	1.25 (≈ 3.65 µM)	2.66 (≈ 7.77 µM)	5.09	–
CC(=O)N1N=C(c2ccc(I)cc2)OC1c1ccc([N+](=O)[O-])s1 (stereo not given)	2.5 (≈ 5.64 µM)	1.25 (≈ 2.82 µM)	2.87 (≈ 6.48 µM)	4.92	–
CC(=O)N1N=C(c2ccc(C)cc2)OC1c1ccc([N+](=O)[O-])s1 (stereo not given)	2.5 (≈ 7.54 µM)	1.25 (≈ 3.77 µM)	2.62 (≈ 7.91 µM)	4.94	2.95 (≈ 8.9 µM)
O=C(Cn1ccnc1[N+](=O)[O-])NCc1ccccc1 [BENZNIDAZOLE]	–	–	–	4.68	–
